Source: ChEMBL document CHEMBL1124186, “Synthesis and evaluation of tylosin-related macrolides modified at the aldehyde function: a new series of orally effective antibiotics” (1988)
In brackets after ≈: the same amount, converted by molar mass.

How the values were obtained:
Haemophilus influenzae = test: In vitro antimicrobial activity against Haemophilus influenzae.; format: functional
Staphylococcus aureus = test: In vitro antimicrobial activity against Staphylococcus aureus X1; format: functional
Streptococcus pyogenes [1] = test: In vivo effective dose against experimental infections in rodent caused by Streptococcus pyogenes C203 when administered sc; format: functional
Streptococcus pneumoniae = test: In vitro antimicrobial activity against Streptococcus pneumoniae; format: functional
[2] = test system: Staphylococcus epidermidis; test: In vitro antimicrobial activity against Staphylococcus epidermidis EPI1; format: functional
Enterococcus faecium = test: In vitro antimicrobial activity against Streptococcus faecium X66; format: functional, streptococcus fae-cium
Streptococcus pyogenes [3] = test: In vitro antimicrobial activity against Streptococcus pyogenes C203; format: functional
Streptococcus pyogenes [4] = test: In vivo effective dose against experimental infections in rodent caused by Streptococcus pyogenes C203 when administered orally; format: functional; conditions: po
Rattus norvegicus [5] = test: Peripheral plasma levels in rats after oral administration of 100 mg/kg dose for 0.25 hr; format: functional, organism-based; set-up: dose 100 mg/kg
Summary of the method: (§1)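 Rats received 100 mg/kg orally and were sampled for peripheral plasma. Concentrations were measured by Micrococcus luteus agar-diffusion microbiological assay in Antibiotic Medium 1, with zone sizes converted using the standard curve for the appropriate compound. Each value is the average of three rats per time point.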

Rattus norvegicus [6] = test: Peripheral plasma levels in rats after oral administration of 100 mg/kg dose for 0.5 hr; format: functional, organism-based; set-up: dose 100 mg/kg; summary of the method: as §1
Rattus norvegicus [7] = test: Peripheral plasma levels in rats after oral administration of 100 mg/kg dose for 1 hr; format: functional, organism-based; set-up: dose 100 mg/kg; summary of the method: as §1
Rattus norvegicus [8] = test: Peripheral plasma levels in rats after oral administration of 100 mg/kg dose for 2 hr; format: functional, organism-based; set-up: dose 100 mg/kg; summary of the method: as §1
Rattus norvegicus [9] = test: Peripheral plasma levels in rats after oral administration of 100 mg/kg dose for 4 hr; format: functional, organism-based; set-up: dose 100 mg/kg; summary of the method: as §1

MIC (Haemophilus influenzae) [µg/mL] | MIC (Staphylococcus aureus) [µg/mL] | MIC (Streptococcus pneumoniae) [µg/mL] | MIC [2] [µg/mL] | MIC (Enterococcus faecium) [µg/mL] | MIC (Streptococcus pyogenes [3]) [µg/mL] | Structure (SMILES) | ED50 (Streptococcus pyogenes [1]) [mg/kg] | ED50 (Streptococcus pyogenes [4]) [mg/kg] | Concentration (Rattus norvegicus [5]) [µg/mL] | Concentration (Rattus norvegicus [6]) [µg/mL] | Concentration (Rattus norvegicus [7]) [µg/mL] | Concentration (Rattus norvegicus [8]) [µg/mL] | Concentration (Rattus norvegicus [9]) [µg/mL]
32 (≈ 36.2 µM) | 0.5 (≈ 0.566 µM) | 4 (≈ 4.53 µM) | 0.25 (≈ 0.283 µM) | 16 (≈ 18.1 µM) | 0.5 (≈ 0.566 µM) | CC[C@H]1OC(=O)C[C@@H](O)[C@H](C)[C@@H](O[C@@H]2O[C@H](C)[C@@H](O)[C@H](N(C)C)[C@H]2O)[C@@H](CCI)C[C@@H](C)C(=O)/C=C/C(C)=C/[C@@H]1CO[C@@H]1O[C@H](C)[C@@H](O)[C@@H](OC)[C@H]1OC | 4.3 | 19 | – | – | – | – | –
– | 0.25 (≈ 0.289 µM) | 2 (≈ 2.31 µM) | 0.25 (≈ 0.289 µM) | 8 (≈ 9.24 µM) | 0.25 (≈ 0.289 µM) | CC[C@H]1OC(=O)C[C@@H](O)[C@H](C)[C@@H](O[C@@H]2O[C@H](C)[C@@H](O)[C@H](N(C)C)[C@H]2O)[C@@H](CCSc2ccccc2)C[C@@H](C)C(=O)/C=C/C(C)=C/[C@@H]1CO[C@@H]1O[C@H](C)[C@@H](O)[C@@H](OC)[C@H]1OC | 10 | – | 0.5 | 1.3 | 2.5 | 2.9 | 4.2
16 (≈ 18.9 µM) | 0.5 (≈ 0.591 µM) | 4 (≈ 4.73 µM) | 1 (≈ 1.18 µM) | 8 (≈ 9.46 µM) | 0.5 (≈ 0.591 µM) | CCOC(C[C@H]1C[C@@H](C)C(=O)/C=C/C(C)=C/[C@H](CO[C@@H]2O[C@H](C)[C@@H](O)[C@@H](OC)[C@H]2OC)[C@@H](CC)OC(=O)C[C@@H](O)[C@H](C)[C@H]1O[C@@H]1O[C@H](C)[C@@H](O)[C@H](N(C)C)[C@H]1O)OCC | 3.4 | 35 | – | – | – | – | –
64 (≈ 62.7 µM) | 1 (≈ 0.979 µM) | 8 (≈ 7.83 µM) | 2 (≈ 1.96 µM) | 128 (≈ 125 µM) | 1 (≈ 0.979 µM) | CC[C@H]1OC(=O)C[C@@H](O)[C@H](C)[C@@H](O[C@@H]2O[C@H](C)[C@@H](O[C@H]3C[C@@](C)(O)[C@@H](O)[C@H](C)O3)[C@H](N(C)C)[C@H]2O)[C@@H](CCNCCc2ccccc2)C[C@@H](C)C(=O)/C=C/C(C)=C/[C@@H]1CO[C@@H]1O[C@H](C)[C@@H](O)[C@@H](OC)[C@H]1OC | 9.1 | 76 | – | – | – | – | –
8 (≈ 11.4 µM) | 4 (≈ 5.69 µM) | 1 (≈ 1.42 µM) | 4 (≈ 5.69 µM) | 8 (≈ 11.4 µM) | 2 (≈ 2.85 µM) | CC[C@H]1OC(=O)C[C@@H](O)[C@H](C)[C@@H](O[C@@H]2O[C@H](C)[C@@H](O)[C@H](N(C)C)[C@H]2O)[C@@H](CCNCCc2ccccc2)C[C@@H](C)C(=O)/C=C/C(C)=C/[C@@H]1CO | 7.2 | > 100 | – | – | – | – | –
32 (≈ 33.3 µM) | 0.5 (≈ 0.52 µM) | 1 (≈ 1.04 µM) | 0.5 (≈ 0.52 µM) | 8 (≈ 8.32 µM) | 0.5 (≈ 0.52 µM) | CC[C@H]1OC(=O)C[C@@H](O)[C@H](C)[C@@H](O[C@@H]2O[C@H](C)[C@@H](O)[C@H](N(C)C)[C@H]2O)[C@@H](CCOc2ccc(CN3CCCCCC3)cc2)C[C@@H](C)C(=O)/C=C/C(C)=C/[C@@H]1CO[C@@H]1O[C@H](C)[C@@H](O)[C@@H](OC)[C@H]1OC | 1.9 | 27 | – | – | – | – | –
